Reference: ChEMBL document CHEMBL3044531, “Quantitative structure-antifungal activity relationships of some benzohydrazides against Botrytis cinerea” (2007)

Tests used:
Assay type in all cases: functional
Details in all cases: 144 h
[1] = tested on: Botrytis cinerea; assay: Antifungal activity against Botryotinia fuckeliana assessed as radial growth inhibition at 50 ug/mL measured after 6 days
Method in brief: (§1)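 Radial growth inhibition of B. cinerea on glucose-malt-peptone agar (61 g/L, pH 6.5-7.0) in 9 cm dishes. Compound in acetone added to the medium at final 50-200 μg/mL, with equal acetone in the controls. A 5 mm mycelial disc from an actively growing culture was placed centrally. Growth was followed for 6 days; % inhibition from mean colony diameter versus untreated control. Triplicate, repeated at least three times.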

[2] = tested on: Botrytis cinerea; assay: Antifungal activity against Botryotinia fuckeliana assessed as radial growth inhibition at 100 ug/mL measured after 6 days; method in brief: as §1
[3] = tested on: Botrytis cinerea; assay: Antifungal activity against Botryotinia fuckeliana assessed as radial growth inhibition at 200 ug/mL measured after 6 days; method in brief: as §1

Row | Compound | inhibition at 50 µg/mL [1] | inhibition at 100 µg/mL [2] | inhibition at 200 µg/mL [3]
1 | O=C(NN1Cc2ccccc2C1)c1ccccc1F | 42% | 50% | 91%
2 | O=C(NN(Cc1ccccc1)Cc1ccccc1)c1ccccc1Cl | 31% | 42% | 86%
3 | CN(C)NC(=O)c1ccccc1I | 19% | 28% | 33%
4 | CN(C)NC(=O)c1ccccc1F | 12% | 22% | 32%
5 | CN(C)NC(=O)c1ccccc1Cl | 0% | 0% | 33%
6 | O=C(NN(Cc1ccccc1)Cc1ccccc1)c1ccccc1I | 27% | 50% | 82%
7 | Cc1ccccc1C(=O)NN(Cc1ccccc1)Cc1ccccc1 | 48% | 55% | 88%
8 | O=C(NN1CCCCC1)c1ccccc1F | 46% | 51% | 51%
9 | O=C(NN1CCCCC1)c1ccccc1Cl | 36% | 40% | 57%
10 | O=C(NN1CCCCC1)c1ccccc1I | 33% | 42% | 46%
11 | COc1ccccc1C(=O)NN1CCCCC1 | 38% | 47% | 51%
12 | O=C(NN(Cc1ccccc1)Cc1ccccc1)c1ccccc1 [N',N'-DIBENZYLBENZOHYDRAZIDE] | 10% | 42% | 44%
13 | CN(C)NC(=O)c1ccccc1 [N',N'-DIMETHYLBENZOHYDRAZIDE] | 24% | 45% | 51%
14 | O=C(NN1CCCCC1)c1ccccc1 [N-PIPERIDINOBENZAMIDE] | 37% | 43% | 45%
